# From ChEMBL document CHEMBL1123512, “Synthesis and biological activity of analogues of beta-chlornaltrexamine and beta-funaltrexamine at opioid receptors” (J Med Chem, 1986)
# Assays:
# [1] = Reversible antagonistic activity against opioid receptor in electrically stimulated longitudinal muscle of guinea pig ileum expressed as IC50 of morphine by IC50 of control; type: functional
# Summary of the method: (§1)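 In guinea pig ileum longitudinal muscle, morphine or ethylketazocine (EK) was tested in the presence of ligand at 10 nM, without washing. The value is the agonist IC50 in the treated preparation divided by the control IC50 in the same preparation.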
# [2] = target: T1, Opioid receptors; mu/kappa/delta (Homo sapiens, UniProt P41145+P41143+P35372); assay: (§2) Compound was tested for agonist activity against opioid receptor in electrically stimulated longitudinal muscle of guinea pig ileum; type: functional, tissue-based; settings: Cavia porcellus, target entry is the homologue from another species
# [3] = target: T1, Opioid receptors; mu/kappa/delta; assay: Irreversible antagonistic activity against opioid receptor in electrically stimulated longitudinal muscle of guinea pig ileum expressed as IC50 of morphine by IC50 of control; type: functional, tissue-based
# Summary of the method: (§3)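 Guinea pig ileum longitudinal muscle was exposed to ligand at 200 nM for 30 min, then washed thoroughly (30 times), and challenged with morphine or ethylketazocine (EK). The value is the agonist IC50 in the treated preparation divided by the control IC50 in the same preparation.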
# [4] = target: T1, Opioid receptors; mu/kappa/delta; assay: Percent inhibition against opioid receptor in electrically stimulated longitudinal muscle of guinea pig ileum at 1 uM; type: tissue-based; settings: Cavia porcellus, target entry is the homologue from another species
# [5] = target: T1, Opioid receptors; mu/kappa/delta; assay: Compound was tested for irreversible antagonistic activity against opioid receptor in mouse vas deferens expressed as IC50 of morphine by IC50 of control; type: functional, tissue-based
# [6] = target: T2, Opioid receptor (Mus musculus) (UniProt P42866+P32300+P33534); assay: Percent inhibition against opioid receptor in mouse vas deferens at 3 uM; type: tissue-based
# [7] = target: T1, Opioid receptors; mu/kappa/delta; assay: Irreversible antagonistic activity against opioid receptor in electrically stimulated longitudinal muscle of guinea pig ileum expressed as IC50 of EK by IC50 of control; type: functional, tissue-based; summary of the method: as §3
# [8] = target: T1, Opioid receptors; mu/kappa/delta; assay: Compound was tested for irreversible antagonistic activity against opioid receptor in mouse vas deferens expressed as IC50 of DADLE by IC50 of control; type: functional, tissue-based
# [9] = target: T2, Opioid receptor (Mus musculus); assay: Compound was tested for agonist activity against opioid receptor in mouse vas deferens; type: functional, tissue-based
# [10] = Reversible antagonistic activity against opioid receptor in electrically stimulated longitudinal muscle of guinea pig ileum expressed as IC50 of EK by IC50 of control; type: functional; summary of the method: as §1
# [11] = target: T2, Opioid receptor (Mus musculus); assay: Percent inhibition against opioid receptor in mouse vas deferens at 1 uM; type: tissue-based
# [12] = target: T1, Opioid receptors; mu/kappa/delta; assay: Percent inhibition against opioid receptor in electrically stimulated longitudinal muscle of guinea pig ileum at 100 nM; type: tissue-based; settings: Cavia porcellus, target entry is the homologue from another species
# [13] = target: T1, Opioid receptors; mu/kappa/delta; assay: (§4) Compound was tested for irreversible antagonistic activity against opioid receptor in mouse vas deferens; type: functional, tissue-based
# [14] = target: T1, Opioid receptors; mu/kappa/delta; assay: as §4; type: functional, tissue-based; remark: listed apart in the source
# [15] = target: T2, Opioid receptor (Mus musculus); assay: Compound was tested for irreversible antagonistic activity against opioid receptor in mouse vas deferens at 3 uM; type: functional, tissue-based
# [16] = target: T1, Opioid receptors; mu/kappa/delta; assay: as §2; type: functional, tissue-based, Cavia porcellus; settings: target entry is the homologue from another species
# T1 sequence (P35372 whole entry, looked up): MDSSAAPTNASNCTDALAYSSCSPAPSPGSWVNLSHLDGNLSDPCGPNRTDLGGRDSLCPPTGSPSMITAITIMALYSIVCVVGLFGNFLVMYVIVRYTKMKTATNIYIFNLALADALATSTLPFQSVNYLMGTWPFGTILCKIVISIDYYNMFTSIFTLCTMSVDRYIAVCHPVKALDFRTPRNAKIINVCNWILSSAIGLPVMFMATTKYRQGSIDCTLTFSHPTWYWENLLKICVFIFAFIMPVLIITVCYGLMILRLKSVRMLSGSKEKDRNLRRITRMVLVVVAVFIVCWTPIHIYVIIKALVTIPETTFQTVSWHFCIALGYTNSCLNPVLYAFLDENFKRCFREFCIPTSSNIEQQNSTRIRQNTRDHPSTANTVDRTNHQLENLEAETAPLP
# T1 sequence (P41143 whole entry, looked up): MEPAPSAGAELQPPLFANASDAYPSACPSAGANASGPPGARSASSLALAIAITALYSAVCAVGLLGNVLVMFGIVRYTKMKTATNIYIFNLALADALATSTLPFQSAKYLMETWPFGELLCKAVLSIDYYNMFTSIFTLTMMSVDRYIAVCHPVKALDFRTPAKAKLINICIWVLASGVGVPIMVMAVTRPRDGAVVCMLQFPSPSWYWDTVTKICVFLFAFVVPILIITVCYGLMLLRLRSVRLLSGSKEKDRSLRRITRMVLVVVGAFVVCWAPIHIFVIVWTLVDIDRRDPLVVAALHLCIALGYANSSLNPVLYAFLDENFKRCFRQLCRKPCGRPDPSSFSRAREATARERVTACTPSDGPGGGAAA
# T1 sequence (P41145 whole entry, looked up): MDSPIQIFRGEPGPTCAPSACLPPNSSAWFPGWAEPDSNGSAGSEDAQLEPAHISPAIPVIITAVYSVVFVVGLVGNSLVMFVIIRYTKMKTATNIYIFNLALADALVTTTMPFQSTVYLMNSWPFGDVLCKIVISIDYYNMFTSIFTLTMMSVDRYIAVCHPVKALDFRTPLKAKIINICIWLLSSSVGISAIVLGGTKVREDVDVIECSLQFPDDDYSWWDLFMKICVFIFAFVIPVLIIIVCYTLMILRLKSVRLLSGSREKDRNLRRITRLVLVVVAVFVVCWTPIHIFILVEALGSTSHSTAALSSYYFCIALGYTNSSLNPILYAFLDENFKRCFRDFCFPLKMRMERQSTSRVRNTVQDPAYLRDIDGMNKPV
# T2 sequence (P32300 whole entry, looked up): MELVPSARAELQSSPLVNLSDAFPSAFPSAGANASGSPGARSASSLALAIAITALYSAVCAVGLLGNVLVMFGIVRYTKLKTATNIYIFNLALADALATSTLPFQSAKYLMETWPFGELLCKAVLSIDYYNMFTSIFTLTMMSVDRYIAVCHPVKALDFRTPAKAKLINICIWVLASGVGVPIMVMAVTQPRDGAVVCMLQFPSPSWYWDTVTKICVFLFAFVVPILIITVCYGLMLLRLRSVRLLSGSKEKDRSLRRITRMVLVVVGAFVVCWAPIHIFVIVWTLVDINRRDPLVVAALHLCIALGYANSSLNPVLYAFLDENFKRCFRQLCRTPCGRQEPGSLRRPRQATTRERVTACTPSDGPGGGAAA
# T2 sequence (P33534 whole entry, looked up): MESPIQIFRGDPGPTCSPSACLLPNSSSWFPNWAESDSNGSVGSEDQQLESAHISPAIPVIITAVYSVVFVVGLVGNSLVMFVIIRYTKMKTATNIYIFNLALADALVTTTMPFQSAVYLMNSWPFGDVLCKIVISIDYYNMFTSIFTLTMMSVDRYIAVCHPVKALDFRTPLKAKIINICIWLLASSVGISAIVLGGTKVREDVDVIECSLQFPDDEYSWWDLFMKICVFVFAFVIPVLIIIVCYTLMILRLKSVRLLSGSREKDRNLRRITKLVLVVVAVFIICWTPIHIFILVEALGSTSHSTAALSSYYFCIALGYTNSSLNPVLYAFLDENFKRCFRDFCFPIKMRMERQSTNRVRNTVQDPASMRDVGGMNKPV
# T2 sequence (P42866 whole entry, looked up): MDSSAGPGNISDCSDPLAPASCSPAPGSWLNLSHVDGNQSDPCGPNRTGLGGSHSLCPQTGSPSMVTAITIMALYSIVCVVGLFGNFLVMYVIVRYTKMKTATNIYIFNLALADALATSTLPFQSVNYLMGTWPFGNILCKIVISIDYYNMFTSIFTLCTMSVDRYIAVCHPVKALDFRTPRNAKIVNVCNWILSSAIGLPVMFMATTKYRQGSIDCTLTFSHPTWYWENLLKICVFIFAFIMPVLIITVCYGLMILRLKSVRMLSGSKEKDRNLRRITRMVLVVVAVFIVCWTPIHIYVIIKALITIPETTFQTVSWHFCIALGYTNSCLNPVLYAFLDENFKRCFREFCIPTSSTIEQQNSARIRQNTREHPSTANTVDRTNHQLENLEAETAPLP
Compound,Ratio [1],IC30 [2] [nM],Ratio [3],inhibition [4] [%],Ratio [5],inhibition [6] [%],Ratio [7],Ratio [8],IC30 [9] [nM],Ratio [10],inhibition [11] [%],IC20 [2] [nM],inhibition [12] [%],Ratio [13],Ratio [14],inhibition [15] [%],IC50 [16] [nM]
CCOC(=O)/C=C/C(=O)NCC(=O)N[C@@H]1CC[C@@]2(O)C3Cc4ccc(O)c5c4C2(CCN3CC2CC2)[C@H]1O5 (stereo partly specified),2.5,10,0.6,42,1.8,56,2,0.8,7,2.5,–,–,–,–,–,–,–
CCOC(=O)/C=C/C(=O)NCC(=O)NCC(=O)N[C@@H]1CC[C@@]2(O)C3Cc4ccc(O)c5c4C2(CCN3CC2CC2)[C@H]1O5 (stereo partly specified),16.8,–,3.9,–,–,–,1.3,–,10,4.8,59,10,45,4.3,1.2,–,–
CCOC(=O)/C=C/C(=O)NCC(=O)NCC(=O)NCC(=O)N[C@@H]1CC[C@@]2(O)C3Cc4ccc(O)c5c4C2(CCN3CC2CC2)[C@H]1O5 (stereo partly specified),12.3,–,1.3,–,–,–,0.8,–,20,3.3,61,10,45,1.2,–,–,–
O=C(CN(CCCl)CCCl)N[C@@H]1CC[C@@]2(O)C3Cc4ccc(O)c5c4C2(CCN3CC2CC2)[C@H]1O5 (stereo partly specified),–,–,27.4,–,–,–,12.3,4,20,–,55,–,–,–,–,54,3.8
